# Only some compounds are listed: those with a hit (about 1.9% of all), similar ones and a draw of the others.
# HDAC3 inh – inhibitors of human histone deacetylase 3 | O15379 | recombinant HDAC3, fluorogenic peptide/trypsin coupled, fluorescence | inhibition, % at 8.3 µM | 320,000 tested, 0.15% active; in the data active means inhibition above about 26%, passing the limit was not always enough; inconclusive means no clear call, values can overlap the other calls
# RanGTP-Imp inh – disruptors of Ran-importin-beta complex formation – biochemical, FRET, CFP-Ran, YFP-importin-beta, homogeneous, primary screen | cell-free CFP-Ran/YFP-importin-beta FRET ratio | inhibition, % (no concentration beside the values) | 300,000 tested, 1.1% active | AID 2216;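 active means more than half of the replicate wells show a fall in the fluorescence ratio signal beyond about 16%, limit read from the data, passing the limit was not always enough; inconclusive means exactly half of the replicate wells pass the set limit; inactive means fewer than half of replicates pass the limit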
# Runt-CBFb FRET – inhibitors of human RUNX1 Runt domain binding to CBFb. Cerulean-Runt/Venus-CBFb FRET ratio 530/480, 1 h. inhibition, % at 20 µM. 220,000 tested, 0.46% active;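 active means inhibition over about 50% at 20 µM in the single-dose screen, limit read from the data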
#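 Measured by: fluorescence energy transfer, 422 nm excitation, 530/480 nm emission; Assay system: Cerulean-Runt domain; Medium: Tris pH 7.5 buffer with BSA; Measure: loss of energy transfer signal; Controls: 5 µM unlabeled CBFb as full-inhibition high control; Incubation: protein complex preformed 1 h, compound exposure 1 h, room temperature, dark.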
# LANA-H2B inh – blocks KSHV LANA binding to histone H2A/H2B | inhibition, % (no concentration beside the values) | 320,000 tested, 0.6% active | cell-free LANA-H2A/H2B peptide, fluorescence polarization | Q9QR71; in the data active means inhibition mostly above about 10%, no sharp cut-off; inactive means mostly below about 6.7%
# Target sequence (Q9QR71 whole entry, looked up): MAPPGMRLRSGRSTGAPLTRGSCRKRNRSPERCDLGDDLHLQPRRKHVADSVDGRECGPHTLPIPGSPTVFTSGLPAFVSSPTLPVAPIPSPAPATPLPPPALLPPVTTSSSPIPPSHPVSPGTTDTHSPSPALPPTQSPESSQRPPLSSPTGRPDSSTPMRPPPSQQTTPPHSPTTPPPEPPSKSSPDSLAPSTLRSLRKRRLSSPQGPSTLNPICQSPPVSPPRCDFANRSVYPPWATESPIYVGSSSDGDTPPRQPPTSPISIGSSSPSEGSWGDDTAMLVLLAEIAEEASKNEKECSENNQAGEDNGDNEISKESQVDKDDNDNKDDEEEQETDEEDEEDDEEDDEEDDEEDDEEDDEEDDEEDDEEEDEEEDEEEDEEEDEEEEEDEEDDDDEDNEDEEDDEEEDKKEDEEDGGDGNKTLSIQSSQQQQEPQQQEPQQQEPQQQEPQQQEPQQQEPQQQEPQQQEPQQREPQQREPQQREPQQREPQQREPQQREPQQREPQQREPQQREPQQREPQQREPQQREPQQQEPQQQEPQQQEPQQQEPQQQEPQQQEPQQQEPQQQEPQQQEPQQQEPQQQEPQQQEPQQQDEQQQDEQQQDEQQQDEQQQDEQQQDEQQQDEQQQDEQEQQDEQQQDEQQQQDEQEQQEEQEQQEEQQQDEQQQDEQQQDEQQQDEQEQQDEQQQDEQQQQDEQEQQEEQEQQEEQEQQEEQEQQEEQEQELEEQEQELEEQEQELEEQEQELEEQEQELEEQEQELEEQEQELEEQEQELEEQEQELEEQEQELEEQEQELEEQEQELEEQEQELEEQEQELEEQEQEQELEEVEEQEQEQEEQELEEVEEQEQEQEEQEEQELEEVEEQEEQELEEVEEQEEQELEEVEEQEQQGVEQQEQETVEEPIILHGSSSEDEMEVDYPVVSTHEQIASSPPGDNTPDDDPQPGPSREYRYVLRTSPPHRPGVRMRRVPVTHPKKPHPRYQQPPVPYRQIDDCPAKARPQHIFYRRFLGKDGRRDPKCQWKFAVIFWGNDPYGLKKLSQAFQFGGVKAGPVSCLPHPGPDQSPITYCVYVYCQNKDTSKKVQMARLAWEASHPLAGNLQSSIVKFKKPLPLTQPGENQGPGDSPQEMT
# Runt-SMMHC FRET – blocks binding of human RUNX1 Runt domain to CBFb-SMMHC; AID 1434; 220,000 tested, 0.74% active; Cerulean-Runt/Venus-CBFb-SMMHC FRET ratio 530/480, 1 h; Q01196+Q13951; inhibition, % at 20 µM;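 active means mean inhibition across duplicate retests at 20 µM reaching about 50%, limit read from the data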;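 further: inhibitors lower the FRET ratio by blocking Runt binding to CBFb-SMMHC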
# CaV13 ICDI inh – Primary screen for inhibitors of IQ motif and Ca2+-dependent inactivation inhibitor domain binding in CACNA1D, Förster resonance energy transfer in living cells, … | AID 743397 | 340,000 tested, 0.098% active | HEK cells, CFP/YFP FRET ICDI-IQ, plate reader, 10 min; percent FRET-ratio fall versus neutral wells | inhibition, % at 12.3 µM;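 active means mean replicate inhibition of at least 30% and at least 1% of replicates passing that level; inconclusive means only one of the two criteria is met; inactive means neither criterion is met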
# Hits are given with their value; 0 = inactive; ? = inconclusive; - = no result given; + = active, no number.
SMILES,HDAC3 inh,RanGTP-Imp inh,Runt-CBFb FRET,LANA-H2B inh,Runt-SMMHC FRET,CaV13 ICDI inh
CC(=O)c1ccc(Oc2cnccn2)cc1,0,0,0,0,0,0
Cc1csc(=O)n1CCC(=O)OCC(=O)Nc1ccc(F)c(F)c1F,0,0,-,0,-,0
COC(=O)NCCc1cc(OC)c(OC)cc1S(=O)(=O)N1CC(=O)Nc2ccccc21,0,0,-,0,-,0
COc1ccc(OC)c(NC(=O)c2cc3oc4ccccc4c3cc2O)c1,0,0,0,0,96,0
COc1c(C(=O)Nc2nccs2)ccc2ccccc12,0,0,-,0,-,0
Clc1ccc(-c2ccnc(-n3cccc3)n2)s1,0,0,0,29.6,67.7,0
CN(C)c1ccc(CC(=O)N2CCCCC2c2cc(C(=O)Nc3ccccc3Cl)no2)cc1 (stereo not given),-,-,-,-,-,0
S=C(NCCc1ccccc1)N/N=C/c1cccs1,0,0,-,0,-,0
CSc1nccc(Oc2cncc(Cl)c2)n1,0,0,0,11,0,0
O=S(=O)(c1ccc(=S)[nH]c1)N1CCCCCC1,0,-,-,38,-,0
CCOC(=O)C(NC(=O)CC)(Nc1sc2c(c1C(=O)OC)CCN(C)C2)C(F)(F)F (stereo not given),0,38,0,0,0,0
COc1cccc(CNC(=O)CC(NC(=O)c2ccccc2)c2ccccc2)c1 (stereo not given),0,0,-,32,-,0
NS(=O)(=O)c1cccc(NC(=O)COc2ncnc3c2cnn3-c2ccccc2)c1,0,0,0,130.7,0,0
CN(C(=O)CSc1nc2c(cnn2-c2ccccc2)c(=O)[nH]1)C1CCS(=O)(=O)C1 (stereo not given),0,0,0,0,0,0
CCNC(=O)C1CCN(S(=O)(=O)c2ccc(F)cc2)CC1,0,0,0,0,0,0
CC(C)CC(NC(=O)c1ccc(Cl)cc1)C(=O)O (stereo not given),0,0,0,0,0,0
COc1ccc(NC(=O)Cn2nc(C(F)(F)F)c3c2CCCC3)c(OC)c1,0,0,0,0,0,0
Nc1ccc(SCC(=O)Nc2cccc([N+](=O)[O-])c2)cc1,0,0,0,71,0,-
CCCC(C)c1nnc(NC(=O)CS(=O)(=O)Cc2ccccc2)s1 (stereo not given),0,0,0,30,0,0
CC(=O)N(c1ccc(Cl)cc1)c1cn(C(C)=O)c2ccccc12,0,?,0,0,0,0
COc1ccc(CNc2nc3ccccc3s2)cc1OC,0,0,-,0,-,0
CCOc1ccc(-c2c(C#N)c(N)nc3sc(C(=O)c4ccccc4)c(N)c23)cc1,0,0,0,11.0,0,0
CC(Sc1nnc(COc2ccc(Cl)cc2)n1Cc1ccccc1)C(=O)O (stereo not given),0,0,0,0,0,0
Cc1cccn2c(=O)c(/C=C(\C#N)C(=O)NCc3ccco3)c(N3CCCCCC3)nc12,0,0,97.1,0,0,0
CCOC(=O)N1C(=O)[C@@](CC)(c2ccccc2)N1C(=O)OCC,35,0,-,0,-,0
SMILES,HDAC3 inh,RanGTP-Imp inh,Runt-CBFb FRET,LANA-H2B inh,Runt-SMMHC FRET,CaV13 ICDI inh
COC(=O)C1=C(O)/C(=C\c2cc(C)n(-c3ccccc3F)c2C)N=C1C,0,0,-,0,0,0
COc1cccc(C(=O)NC2CC3CCCC(C2)N3CC(=O)Nc2ccc(N(C)C)cc2)c1 (stereo not given),0,0,0,27,0,0
CCN1/C(=C\C=C(C(C)=O)C(C)=O)Sc2ccccc21,?,0,0,0,0,0
COCCCn1c(C(=O)N2CC(C)OC(C)C2)cc2c(=O)n3cccc(C)c3nc21 (stereo not given),0,0,-,0,-,-
Cc1ccccc1-c1cc(C(=O)NCc2cccc(C(F)(F)F)c2)n(CC2CC(c3cccnc3)=NO2)n1 (stereo not given),25,-,-,0,-,0
CC1=NN(C(C#N)c2ccccc2C)C(C)(C)C1 (stereo not given),0,0,75.3,0,0,0
COCCNC(=O)/C(C#N)=C/c1ccc(N2CCOCC2)o1,0,50.5,0,0,0,0
